Changes are numbered by the printed parent chain. Entries after “also recorded” stand apart in the source; their conditions may differ. Peptide text beside a SMILES is read from it. * marks the point of attachment. Cbz = O=C(OCc1ccccc1)*
How the values were obtained:
TNIK = TNIK level and phosphorylation in primary hippocampal neurons; type: cell-based, rat; conditions: 10 µM MG132 or 25 µg/ml leupeptin for 7 h, then 10 µM peptide 40 min; N=4
PSD-95 = PSD-95 level in primary hippocampal neurons; type: cell-based, rat; conditions: 10 µM MG132 or 25 µg/ml leupeptin for 7 h, then 10 µM peptide 40 min; N=4
GluR1 = GluR1 level in primary hippocampal neurons; type: cell-based, rat; conditions: 10 µM MG132 or 25 µg/ml leupeptin for 7 h, then 10 µM peptide 40 min; N=4
HA-TNIK = experiment: Co-immunoprecipitation of DISC1 with TNIK from HEK293 cells; type: binding, human; conditions: HA-TNIK and Myc-DISC1 construct coexpressed in HEK293 cells
How it was run: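 HEK293 cells in DMEM with 10% heat-inactivated FBS, seeded at 40–80% density and transfected 24 h later (Lipofectamine 2000). Lysed in co-IP buffer (50 mM Tris-Cl pH 7.5, 150 mM NaCl, 1 mM EDTA, 1% Triton X-100) with protease/phosphatase inhibitors, 30 min at 4 °C, then cleared at 12000 g. Protein G beads loaded with 1–3 µg antibody for 1 h, incubated with lysate 2 h to overnight at 4 °C, washed, and run on 4–12% Bis-Tris gels for western blot.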

TNIK in NIH3T3 cells = experiment: TNIK-induced cell rounding assay; type: cell-based; conditions: for inhibition of TNIK-induced cell rounding: NIH3T3 cells co-transfected with HA-TNIK WT and DISC1 construct
How it was run: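 NIH3T3 cells in DMEM with 10% heat-inactivated FBS, seeded at 40–80% density and co-transfected 24 h later (Lipofectamine 2000) with HA-tagged TNIK and Myc-tagged DISC1 constructs. Immunofluorescence staining with anti-HA/anti-Myc antibodies. Rounding was scored as cell length-to-breadth ratio measured from TNIK (HA) staining.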

Molecule: CC(C)C[C@@H](C=O)NC(=O)[C@H](CC(C)C)NC(=O)[C@H](CC(C)C)NC(=O)OCc1ccccc1 [MG132] (Cbz-Leu-Leu-Leu-aldehyde)
- dephosphorylation of TNIK at S764, with inhibitor pretreatment (TNIK): not affected by MG132
- dephosphorylation of TNIK at S769, with inhibitor pretreatment (TNIK): neither affected by MG132 or leupeptin
- DISCpep-WT-tat-induced loss of PSD-95, with inhibitor pretreatment (PSD-95): blocked by MG132; also recorded: rescued
- DISCpep-WT-tat-induced loss of GluR1, with inhibitor pretreatment (GluR1): a reciprocal effect observed for GluR1; also recorded: GluR1 degradation still occurred

Molecule: CC(=O)N[C@@H](CC(C)C)C(=O)N[C@@H](CC(C)C)C(=O)N[C@H](C=O)CCCNC(=N)N [leupeptin]
- dephosphorylation of TNIK at S769, with inhibitor pretreatment (TNIK): neither affected by MG132 or leupeptin
- DISCpep-WT-tat-induced loss of PSD-95, with inhibitor pretreatment (PSD-95): not leupeptin
- DISCpep-WT-tat-induced loss of GluR1, with inhibitor pretreatment (GluR1): a reciprocal effect observed for GluR1; also recorded: rescued

B1: DISC1 AS1: DISC1 containing the mutation VLR336–338AAA, expressed from plasmid (protein)
chain: MPGGGPQGAPAAAGGGGVSHRAGSRDCLPPAACFRRRRLARRPGYMRSSTGPGIGFLSPAVGTLFRFPGGVSGEESHHSESRARQCGLDSRGLLVRSPVSKSAAAPTVTSVRGTSAHFGIQLRGGTRLPDRLSWPCGPGSAGWQQEFAAMDSSETLDASWEAACSDGARRVRAAGSLPSAELSSNSCSPGCGPEVPPTPPGSHSAFTSSFSFIRLSLGSAGERGEAEGCPPSREAESHCQSPQEMGAKAASLDGPHEDPRCLSRPFSLLATRVSADLAQAARNSSRPERDMHSLPDMDPGSSSSLDPSLAGCGGDGSSGSGDAHSWDTLLRKWEPAAADCLLRNRRQMEVISLRLKLQKLQEDAVENDDYDKAETLQQRLEDLEQEKISLHFQLPSRQPALSSFLGHLAAQVQAALRRGATQQASGDDTHTPLRMEPRLLEPTAQDSLHVSITRRDWLLQEKQQLQKEIEALQARMFVLEAKDQQLRREIEEQEQQLQWQGCDLTPLVGQLSLGQLQEVSKALQDTLASAGQIPFHAEPPETIRSLQERIKSLNLSLKEITTKVCMSEKFCSTLRKKVNDIETQLPALLEAKMHAISGNHFWTAKDLTEEIRSLTSEREGLEGLLSKLLVLSSRNVKKLGSVKEDYNRLRREVEHQETAYETSVKENTMKYMETLKNKLCSCKCPLLGKVWEADLEACRLLIQSLQLQEARGSLSVEDERQMDDLEGAAPPIPPRLHSEDKRKTPLKVLEEWKTHLIPSLHCAGGEQKEESYILSAELGEKCEDIGKKLLYLEDQLHTAIHSHDEDLIQSLRRELQMVKETLQAMILQLQPAKEAGEREAAASCMTAGVHEAQA
modifications: left off: Myc, end not stated, kept
- interaction with TNIK (co-IP) (HA-TNIK; listed as Myc-DISC1 AS1): only showed a weak interaction with TNIK
- inhibition of TNIK-induced cell rounding (TNIK in NIH3T3 cells): could not inhibit TNIK in cell-based assays

B2: DISC1 WT: wild-type human DISC1 expressed from plasmid (protein)
chain: B1 chain with A336V, A337L, A338R
modifications: left off: Myc, end not stated, kept
- interaction with TNIK (co-IP) (HA-TNIK): co-immunoprecipitates with HA-TNIK
- inhibition of TNIK-induced cell rounding (TNIK in NIH3T3 cells): unable to induce cell rounding; also recorded: inhibits TNIK-induced cell rounding
- length-to-breadth ratio of cells (TNIK in NIH3T3 cells; NIH3T3 cells, co-expressed with TNIK, versus empty vector, N>30): significantly increased the average length-to-breadth ratio of a cell

B3: DISC1 ΔTNIK: DISC1 with amino acids 329–350 deleted, expressed from plasmid (protein)
chain: MPGGGPQGAPAAAGGGGVSHRAGSRDCLPPAACFRRRRLARRPGYMRSSTGPGIGFLSPAVGTLFRFPGGVSGEESHHSESRARQCGLDSRGLLVRSPVSKSAAAPTVTSVRGTSAHFGIQLRGGTRLPDRLSWPCGPGSAGWQQEFAAMDSSETLDASWEAACSDGARRVRAAGSLPSAELSSNSCSPGCGPEVPPTPPGSHSAFTSSFSFIRLSLGSAGERGEAEGCPPSREAESHCQSPQEMGAKAASLDGPHEDPRCLSRPFSLLATRVSADLAQAARNSSRPERDMHSLPDMDPGSSSSLDPSLAGCGGDGSSGSGDAHSWDTISLRLKLQKLQEDAVENDDYDKAETLQQRLEDLEQEKISLHFQLPSRQPALSSFLGHLAAQVQAALRRGATQQASGDDTHTPLRMEPRLLEPTAQDSLHVSITRRDWLLQEKQQLQKEIEALQARMFVLEAKDQQLRREIEEQEQQLQWQGCDLTPLVGQLSLGQLQEVSKALQDTLASAGQIPFHAEPPETIRSLQERIKSLNLSLKEITTKVCMSEKFCSTLRKKVNDIETQLPALLEAKMHAISGNHFWTAKDLTEEIRSLTSEREGLEGLLSKLLVLSSRNVKKLGSVKEDYNRLRREVEHQETAYETSVKENTMKYMETLKNKLCSCKCPLLGKVWEADLEACRLLIQSLQLQEARGSLSVEDERQMDDLEGAAPPIPPRLHSEDKRKTPLKVLEEWKTHLIPSLHCAGGEQKEESYILSAELGEKCEDIGKKLLYLEDQLHTAIHSHDEDLIQSLRRELQMVKETLQAMILQLQPAKEAGEREAAASCMTAGVHEAQA
modifications: left off: Myc, end not stated, kept
- interaction with TNIK (co-IP) (HA-TNIK; listed as Myc-DISC1 ΔTNIK): abolition of interaction with TNIK

Reference: article PMC3176992 (Molecular psychiatry, 2010)
